Reference: ChEMBL document CHEMBL4699542, “Design and synthesis of novel methoxypyridine-derived gamma-secretase modulators” (Bioorg Med Chem, 2020)
pIC50: −log10 of the molar value. Converted amounts (≈) assume the structure as drawn.

How the values were obtained:
[1] = Metabolic stability in human liver microsomes assessed as parent compound remaining at 1 uM incubated for 30 mins; assay type: ADME, Microsome; details: for Stabilty: microsomes, 0.5 h, 1 µM
Method in brief: (§1)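 Test compound at 1 μM incubated 30 min with human, rat or mouse liver microsomes (1 mg/mL); parent remaining expressed as %.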

[2] = Metabolic stability in rat liver microsomes assessed as parent compound remaining at 1 uM incubated for 30 mins; assay type: ADME, Microsome; details: 0.5 h; method in brief: as §1
[3] = target: Gamma-secretase; assay: Modulation of gamma secretase in human SH-SY5Y cells overexpressing wild type APP751 assessed as inhibition of amyloid beta (35 to 42 residues) formation incubated for overnight by ELISA; assay type: cell-based
Method in brief: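 SHSY5Y-APP751 cells plated at 75K/well and incubated overnight at 37 °C, then treated 24 h over 10 concentrations ([…]–10 μM, 1:3.16 steps, in duplicate). Medium Aβ42 measured by sandwich ELISA (Aβ35–42 capture, AP-conjugated Aβ1–12 detection, CDP-Star luminescence) against an Aβ42 standard curve.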

[4] = Kinetic aqueous solubility of the compound in pH 7.4 PBS buffer by UV/Visible absorbance analysis; assay type: physicochemical; details: read-out: Kinetic_solubility
Method in brief: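 Kinetic solubility determined in PBS at pH 7.4 by UV/Vis absorbance, reported in μM.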

[5] = Metabolic stability in mouse liver microsomes assessed as parent compound remaining at 1 uM incubated for 30 mins; assay type: ADME, Microsome; details: 0.5 h; method in brief: as §1
[6] = target: Cytochrome P450 3A4 (Homo sapiens, UniProt P08684); assay: Inhibition of recombinant CYP3A4 (unknown origin) by fluorescence-based assay; assay type: ADME
Cytochrome P450 3A4, sequence (P08684 whole entry): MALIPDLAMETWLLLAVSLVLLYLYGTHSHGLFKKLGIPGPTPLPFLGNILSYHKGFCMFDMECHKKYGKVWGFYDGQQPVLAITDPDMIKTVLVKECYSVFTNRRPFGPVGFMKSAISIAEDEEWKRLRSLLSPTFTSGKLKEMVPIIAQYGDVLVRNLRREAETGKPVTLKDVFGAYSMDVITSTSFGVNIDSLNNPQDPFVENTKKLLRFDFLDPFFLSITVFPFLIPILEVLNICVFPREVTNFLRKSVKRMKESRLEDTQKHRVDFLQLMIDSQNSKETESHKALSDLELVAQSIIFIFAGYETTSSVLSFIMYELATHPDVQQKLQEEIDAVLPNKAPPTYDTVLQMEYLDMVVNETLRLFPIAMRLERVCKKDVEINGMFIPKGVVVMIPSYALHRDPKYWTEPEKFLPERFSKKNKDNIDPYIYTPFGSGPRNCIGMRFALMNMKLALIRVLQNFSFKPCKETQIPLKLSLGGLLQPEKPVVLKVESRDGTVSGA

[7] = target: T1, Cytochrome P450 1A2 (Homo sapiens, UniProt P05177); assay: Inhibition of recombinant CYP1A2 (unknown origin) by fluorescence-based assay; assay type: ADME
T1 sequence (P05177 whole entry): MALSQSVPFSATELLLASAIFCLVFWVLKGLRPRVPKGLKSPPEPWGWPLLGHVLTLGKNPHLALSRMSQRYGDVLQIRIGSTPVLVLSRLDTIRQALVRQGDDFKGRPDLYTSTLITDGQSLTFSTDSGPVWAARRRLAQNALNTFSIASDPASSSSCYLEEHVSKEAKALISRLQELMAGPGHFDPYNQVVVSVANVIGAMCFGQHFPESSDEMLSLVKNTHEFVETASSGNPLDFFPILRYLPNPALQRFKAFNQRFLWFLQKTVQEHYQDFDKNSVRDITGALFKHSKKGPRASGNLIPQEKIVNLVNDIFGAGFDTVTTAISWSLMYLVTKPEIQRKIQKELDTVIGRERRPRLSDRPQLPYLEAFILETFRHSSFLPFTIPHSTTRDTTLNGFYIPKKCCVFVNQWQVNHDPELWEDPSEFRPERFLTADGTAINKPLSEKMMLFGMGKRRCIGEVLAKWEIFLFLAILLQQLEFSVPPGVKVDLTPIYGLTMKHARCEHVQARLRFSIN
Method in brief: (§2)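 Recombinant CYP isoforms (five tested) screened for inhibition in fluorescence-based assays; IC50 in μM.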

[8] = target: Cytochrome P450 2C9 (Homo sapiens, UniProt P11712); assay: Inhibition of recombinant CYP2C9 (unknown origin) by fluorescence-based assay; assay type: ADME; method in brief: as §2
Cytochrome P450 2C9, sequence (P11712 whole entry): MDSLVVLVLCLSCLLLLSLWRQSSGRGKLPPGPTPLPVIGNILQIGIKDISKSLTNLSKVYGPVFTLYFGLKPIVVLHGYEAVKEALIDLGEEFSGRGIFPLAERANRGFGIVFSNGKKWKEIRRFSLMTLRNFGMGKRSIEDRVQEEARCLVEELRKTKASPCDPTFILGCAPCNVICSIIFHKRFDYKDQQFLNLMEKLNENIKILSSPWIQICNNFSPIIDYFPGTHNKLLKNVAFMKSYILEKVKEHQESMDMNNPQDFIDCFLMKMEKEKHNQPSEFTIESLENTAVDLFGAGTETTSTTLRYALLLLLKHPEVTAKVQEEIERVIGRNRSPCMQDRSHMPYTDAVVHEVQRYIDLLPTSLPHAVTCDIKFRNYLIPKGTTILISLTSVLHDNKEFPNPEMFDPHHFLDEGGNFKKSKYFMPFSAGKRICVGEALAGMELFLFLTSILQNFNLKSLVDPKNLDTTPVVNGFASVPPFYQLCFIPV

[9] = target: Cytochrome P450 2D6 (Homo sapiens, UniProt P10635); assay: Inhibition of recombinant CYP2D6 (unknown origin) by fluorescence-based assay; assay type: ADME; method in brief: as §2
Cytochrome P450 2D6, sequence (P10635 whole entry): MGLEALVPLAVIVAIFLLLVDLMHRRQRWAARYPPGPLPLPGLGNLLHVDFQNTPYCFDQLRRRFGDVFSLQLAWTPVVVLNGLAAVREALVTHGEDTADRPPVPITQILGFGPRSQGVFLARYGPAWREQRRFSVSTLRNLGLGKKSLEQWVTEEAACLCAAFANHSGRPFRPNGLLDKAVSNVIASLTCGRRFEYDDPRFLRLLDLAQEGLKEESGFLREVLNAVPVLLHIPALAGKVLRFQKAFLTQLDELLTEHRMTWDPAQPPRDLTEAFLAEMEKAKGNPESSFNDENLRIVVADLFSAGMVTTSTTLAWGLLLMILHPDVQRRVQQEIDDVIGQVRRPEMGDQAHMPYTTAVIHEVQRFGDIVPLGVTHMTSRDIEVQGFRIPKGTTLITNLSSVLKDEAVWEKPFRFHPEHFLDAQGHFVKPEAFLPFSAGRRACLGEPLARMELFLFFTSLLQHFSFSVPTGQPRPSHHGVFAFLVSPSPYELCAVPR

[10] = target: Cytochrome P450 2C19 (Homo sapiens, UniProt P33261); assay: Inhibition of recombinant CYP2C19 (unknown origin) by fluorescence-based assay; assay type: ADME; method in brief: as §2
Cytochrome P450 2C19, sequence (P33261 whole entry): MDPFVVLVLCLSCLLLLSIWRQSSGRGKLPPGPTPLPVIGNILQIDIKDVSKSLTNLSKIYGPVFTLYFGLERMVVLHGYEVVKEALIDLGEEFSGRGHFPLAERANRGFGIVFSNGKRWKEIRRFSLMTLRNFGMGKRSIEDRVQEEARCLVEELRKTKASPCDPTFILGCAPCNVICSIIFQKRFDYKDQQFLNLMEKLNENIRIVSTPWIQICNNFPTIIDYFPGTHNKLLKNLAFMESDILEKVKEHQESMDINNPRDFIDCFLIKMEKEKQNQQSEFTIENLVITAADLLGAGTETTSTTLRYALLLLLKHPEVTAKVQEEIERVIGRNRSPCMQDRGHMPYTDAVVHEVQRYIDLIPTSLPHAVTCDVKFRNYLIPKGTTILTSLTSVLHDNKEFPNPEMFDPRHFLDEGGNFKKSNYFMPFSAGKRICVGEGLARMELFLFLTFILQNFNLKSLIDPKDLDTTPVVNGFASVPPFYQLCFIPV

Compound: COc1nc(-c2csc(Nc3c4c(nn3C)CCCC4)n2)ccc1-n1cnc(C)c1
- Stabilty [1]: 36%
- Stabilty [2]: 60%
- pIC50 [3]: 6.98
- solubility kinetic [4]: 15 µM (≈ 6.32 µg/mL)
- Stabilty [5]: 34%

Compound: CCn1nc(C(C)(C)C)cc1Nc1nc(-c2ccc(-n3cnc(C)c3)c(OC)n2)cs1
- Stabilty [1]: 38%
- Stabilty [2]: 89%
- pIC50 [3]: 6.94
- solubility kinetic [4]: 15 µM (≈ 6.56 µg/mL)
- Stabilty [5]: 67%

Compound: COc1cc(-c2csc(Nc3cc(C(C)(C)C)nn3C)n2)ccc1-n1cnc(C)c1
- Stabilty [1]: 60%
- Stabilty [2]: 76%
- pIC50 [3]: 6.60
- Stabilty [5]: 92%

Compound: COc1nc(-c2csc(Nc3c4c(nn3C3CCCCC3)CCCC4)n2)ccc1-n1cnc(C)c1
- pIC50 [3]: 7.20
- solubility kinetic [4]: < 1.6 µM

Compound: COc1nc(-c2csc(Nc3cc(C(C)(C)C)nn3C)n2)ccc1-n1cnc(C)c1
- pIC50 [3]: 6.87

Compound: COc1nc(-c2csc(Nc3cc(C(C)(C)C)nn3CCF)n2)ccc1-n1cnc(C)c1
- Stabilty [1]: 49%
- Stabilty [2]: 86%
- pIC50 [3]: 7.14
- pIC50 [6]: 7.40
- solubility kinetic [4]: 3.3 µM (≈ 1.5 µg/mL)
- pIC50 [7]: 4.19
- Stabilty [5]: 67%
- pIC50 [8]: 5.39
- pIC50 [9]: < 4.00
- pIC50 [10]: 5.48

Compound: CCn1nc(C(C)C)cc1Nc1nc(-c2ccc(-n3cnc(C)c3)c(OC)n2)cs1
- pIC50 [3]: 6.74

Compound: COc1nc(-c2csc(Nc3cc(C(C)(C)C)nn3C(C)(C)C)n2)ccc1-n1cnc(C)c1
- pIC50 [3]: 7.40
- solubility kinetic [4]: < 1.6 µM

Compound: COc1nc(-c2csc(Nc3c4c(nn3CC(F)(F)F)CCCC4)n2)ccc1-n1cnc(C)c1
- Stabilty [1]: 13%
- Stabilty [2]: 41%
- pIC50 [3]: 7.24
- solubility kinetic [4]: 7.4 µM (≈ 3.62 µg/mL)
- Stabilty [5]: 39%

Compound: COc1nc(-c2csc(Nc3c4c(nn3C3CCCC3)CCCC4)n2)ccc1-n1cnc(C)c1
- pIC50 [3]: 7.08
- solubility kinetic [4]: 1.8 µM (≈ 0.856 µg/mL)

Compound: CCCn1nc(C(C)(C)C)cc1Nc1nc(-c2ccc(-n3cnc(C)c3)c(OC)n2)cs1
- pIC50 [3]: 7.00
- solubility kinetic [4]: 2.1 µM (≈ 0.948 µg/mL)

Compound: COc1nc(-c2csc(Nc3cc(C(F)(F)F)nn3C(C)(C)C)n2)ccc1-n1cnc(C)c1
- pIC50 [3]: 6.90
- solubility kinetic [4]: < 1.6 µM

Compound: CCn1nc2c(c1N(C)c1nc(-c3ccc(-n4cnc(C)c4)c(OC)n3)cs1)CCCC2
- pIC50 [3]: 6.20
- solubility kinetic [4]: 3.4 µM (≈ 1.53 µg/mL)

Compound: Cc1cn(-c2ccc(-c3csc(Nc4c5c(nn4C)CCCC5)n3)cc2)cn1
- remaining at 0.5 h, 1 µM ([1]; liver microsomes): 55%
- Stabilty [2]: 56%
- pIC50 [3]: 6.34
- Stabilty [5]: 84%

Compound: COc1cc(-c2csc(Nc3c4c(nn3C)CCCC4)n2)ccc1-n1cnc(C)c1
- pIC50 [3]: 6.83

Compound: COc1nc(-c2csc(Nc3cc(C(F)(F)F)nn3CC(F)(F)F)n2)ccc1-n1cnc(C)c1
- pIC50 [3]: 6.70
- solubility kinetic [4]: 2 µM (≈ 1.01 µg/mL)

Compound: COc1nc(-c2csc(Nc3c4c(nn3C(C)C)CCCC4)n2)ccc1-n1cnc(C)c1
- Stabilty [1]: 10%
- Stabilty [2]: 64%
- pIC50 [3]: 7.34
- solubility kinetic [4]: 3.3 µM (≈ 1.48 µg/mL)
- Stabilty [5]: 45%

Compound: CCn1nc(C(C)(C)C)cc1Nc1nc(-c2ccc(-n3cnc(C)c3)nc2)cs1
- Stabilty [1]: 43%
- Stabilty [2]: 60%
- pIC50 [3]: 6.53
- solubility kinetic [4]: < 1.6 µM
- Stabilty [5]: 87%

Compound: COc1nc(-c2csc(Nc3c4c(nn3CCN3CCCCC3)CCCC4)n2)ccc1-n1cnc(C)c1
- pIC50 [3]: 6.68
- solubility kinetic [4]: 46 µM (≈ 23.9 µg/mL)

Compound: COc1nc(-c2csc(Nc3c4c(nn3C(C)C)CCC4)n2)ccc1-n1cnc(C)c1
- Stabilty [1]: 23%
- Stabilty [2]: 56%
- pIC50 [3]: 7.05
- solubility kinetic [4]: 5.7 µM (≈ 2.48 µg/mL)
- Stabilty [5]: 34%

Compound: CCn1nc2c(c1Nc1nc(-c3ccc(-n4cnc(C)c4)c(O)n3)cs1)CCCC2
- pIC50 [3]: 6.33

Compound: COc1nc(-c2csc(Nc3c4c(nn3C3CCN(C)CC3)CCCC4)n2)ccc1-n1cnc(C)c1
- pIC50 [3]: < 6.00
- solubility kinetic [4]: 92 µM (≈ 46.4 µg/mL)

Compound: CCn1nc(C(C)(C)C)cc1Nc1nc(-c2ccc(-n3cnc(C)c3)cc2)cs1
- pIC50 [3]: 6.47

Compound: CCn1nc2c(c1Nc1nc(-c3cnc(-n4cnc(C)c4)c(OC)n3)cs1)CCCC2
- pIC50 [3]: 7.05
- solubility kinetic [4]: < 1.6 µM

Compound: COCCn1nc2c(c1Nc1nc(-c3ccc(-n4cnc(C)c4)c(OC)n3)cs1)CCCC2
- Stabilty [1]: 1.8%
- Stabilty [2]: 45%
- pIC50 [3]: 6.84
- solubility kinetic [4]: 20 µM (≈ 9.31 µg/mL)
- Stabilty [5]: 29%

Compound: CCn1nc2c(c1Nc1nc(-c3ccc(-n4cnc(C)c4)nc3)cs1)CCCC2
- pIC50 [3]: < 6.00

Compound: Cc1cn(-c2ccc(-c3csc(Nc4c5c(nn4C)CCCC5)n3)cn2)cn1
- pIC50 [3]: < 6.00

Compound: CCn1nc(C(C)(C)C)cc1Nc1nc(-c2ccc(-n3cnc(C)c3)c(OC)c2)cs1
- pIC50 [3]: 7.02

Compound: COc1nc(-c2csc(Nc3c4c(nn3CCN3CCOCC3)CCCC4)n2)ccc1-n1cnc(C)c1
- Stabilty [1]: 0%
- Stabilty [2]: 22%
- pIC50 [3]: 6.75
- solubility kinetic [4]: 70 µM (≈ 36.4 µg/mL)
- Stabilty [5]: 11%

Compound: CCn1nc2c(c1Nc1nc(-c3ccc(-n4cnc(C)c4)c(OC)c3)cs1)CCCC2
- pIC50 [3]: 6.77
- solubility kinetic [4]: 4.6 µM (≈ 2 µg/mL)

Compound: CCCn1nc2c(c1Nc1nc(-c3ccc(-n4cnc(C)c4)c(OC)n3)cs1)CCCC2
- pIC50 [3]: 7.32
- solubility kinetic [4]: < 1.6 µM

Compound: COc1nc(-c2csc(Nc3c4c(nn3C3CCC3)CCC4)n2)ccc1-n1cnc(C)c1
- Stabilty [1]: 3%
- Stabilty [2]: 37%
- pIC50 [3]: 7.68
- solubility kinetic [4]: 2.7 µM (≈ 1.21 µg/mL)
- Stabilty [5]: 26%

Compound: COc1nc(-c2csc(Nc3c4c(nn3C3CCOCC3)CCCC4)n2)ccc1-n1cnc(C)c1
- pIC50 [3]: 6.99
- solubility kinetic [4]: 4.7 µM (≈ 2.31 µg/mL)

Compound: COc1nc(-c2csc(Nc3c4c(nn3CCCN3CCOCC3)CCCC4)n2)ccc1-n1cnc(C)c1
- Stabilty [1]: 1.9%
- Stabilty [2]: 6.4%
- pIC50 [3]: 6.90
- solubility kinetic [4]: 39 µM (≈ 20.9 µg/mL)
- Stabilty [5]: 0.7%

Compound: COc1nc(-c2csc(Nc3c4c(nn3C(C)(C)C)CCC4)n2)ccc1-n1cnc(C)c1
- Stabilty [1]: 21%
- Stabilty [2]: 55%
- pIC50 [3]: 7.21
- solubility kinetic [4]: 3.9 µM (≈ 1.75 µg/mL)
- Stabilty [5]: 20%

Compound: CCn1nccc1Nc1nc(-c2ccc(-n3cnc(C)c3)c(OC)n2)cs1
- pIC50 [3]: < 6.00

Compound: Cc1cn(-c2ccc(-c3csc(Nc4cc(C(C)(C)C)nn4C)n3)cc2)cn1
- pIC50 [3]: 6.56

Compound: COc1nc(-c2csc(Nc3c4c(nn3C3CCOC3)CCCC4)n2)ccc1-n1cnc(C)c1 (racemic)
- Stabilty [1]: 2.1%
- Stabilty [2]: 42%
- pIC50 [3]: 6.99
- solubility kinetic [4]: 19 µM (≈ 9.07 µg/mL)
- Stabilty [5]: 70%

Compound: CCn1nc2c(c1Nc1nc(-c3ccc(-n4cnc(C)c4)cc3)cs1)CCCC2
- pIC50 [3]: 6.18

Compound: Cc1cn(-c2ccc(-c3csc(Nc4cc(C(C)(C)C)nn4C)n3)cn2)cn1
- pIC50 [3]: 6.23
